According to ChEMBL document CHEMBL4219033, “Anticancer activity profiling of parthenolide analogs generated via P450-mediated chemoenzymatic synthesis” (2018):

Columns and labels:
Type in all cases: functional
Jurkat [1] = experiment: Cytotoxicity against human Jurkat cells assessed as cell viability at 10 uM after 24 hrs by MTT assay relative to control; conditions: read-out: Activity
Procedure, shortened: (§1)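 Suspension lines grown in α-MEM plus 10% FBS and penicillin-streptomycin, 37 °C, 5% CO2. Seeded at 30,000 cells/well in phenol-red-free α-MEM and rested 15 h. Exposed to 10 µM, or 2 µM in the lower-dose repeat, at 1% DMSO final for 24 h. 5 mg/ml MTT added directly for 3 h at 37 °C. Plates spun, formazan dissolved in DMSO, OD read at 550 nm. Viability relative to vehicle.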

PC-3 = experiment: Cytotoxicity against human PC3 cells assessed as cell viability at 10 uM after 24 hrs by MTT assay relative to control; conditions: PC-3, 24 h, read-out: Activity
Procedure, shortened: (§2)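 Adherent lines in DMEM plus 10% FBS and penicillin-streptomycin, 37 °C, 5% CO2, lifted with Accutase. Seeded at 500–10,000 cells/well and rested 15 h. Compounds from 10 mM DMSO stocks dosed at 10 µM final, 1% DMSO final, n = 5, for 24 h. Medium then swapped for 1 mg/ml MTT in phenol-red-free medium for 3 h at 37 °C. Formazan dissolved in DMSO, OD read at 550 nm. Viability normalised to 1% DMSO vehicle control.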

HeLa = experiment: Cytotoxicity against human HeLa cells assessed as cell viability at 10 uM after 24 hrs by MTT assay relative to control; conditions: read-out: Activity; procedure, shortened: as §2
A549 = experiment: Cytotoxicity against human A549 cells assessed as cell viability at 10 uM after 24 hrs by MTT assay relative to control; conditions: A549, 24 h, read-out: Activity; procedure, shortened: as §2
HCT-116 = experiment: Cytotoxicity against human HCT116 cells assessed as cell viability at 10 uM after 24 hrs by MTT assay relative to control; conditions: HCT-116, 24 h, read-out: Activity; procedure, shortened: as §2
SK-N-MC = experiment: Cytotoxicity against human SK-N-MC cells assessed as cell viability at 10 uM after 24 hrs by MTT assay relative to control; conditions: read-out: Activity; procedure, shortened: as §2
MDA-MB-231 = experiment: Cytotoxicity against human MDA-MB-231 cells assessed as cell viability at 10 uM after 24 hrs by MTT assay relative to control; conditions: MDA-MB-231, 24 h, read-out: Activity; procedure, shortened: as §2
SK-MEL-2 = experiment: Cytotoxicity against human SK-MEL-2 cells assessed as cell viability at 10 uM after 24 hrs by MTT assay relative to control; conditions: SK-MEL-2, 24 h, read-out: Activity; procedure, shortened: as §2
JeKo-1 [2] = experiment: Cytotoxicity against human JeKo1 cells assessed as cell viability at 10 uM after 24 hrs by MTT assay relative to control; conditions: JeKo-1, 24 h, read-out: Activity; procedure, shortened: as §1
SJSA-1 = experiment: Cytotoxicity against human SJSA1 cells assessed as cell viability at 10 uM after 24 hrs by MTT assay relative to control; conditions: SJSA-1, 24 h, read-out: Activity; procedure, shortened: as §2
Jurkat [3] = experiment: Cytotoxicity against human Jurkat cells assessed as cell viability at 2 uM after 24 hrs by MTT assay relative to control; conditions: read-out: Activity; procedure, shortened: as §1
JeKo-1 [4] = experiment: Cytotoxicity against human JeKo1 cells assessed as cell viability at 2 uM after 24 hrs by MTT assay relative to control; conditions: JeKo-1, 24 h, read-out: Activity; procedure, shortened: as §1

Compound	viability at 10 µM (Jurkat [1]) [%]	viability at 10 µM (PC-3) [%]	viability at 10 µM (HeLa) [%]	viability at 10 µM (A549) [%]	viability at 10 µM (HCT-116) [%]	viability at 10 µM (SK-N-MC) [%]	viability at 10 µM (MDA-MB-231) [%]	viability at 10 µM (SK-MEL-2) [%]	viability at 10 µM (JeKo-1 [2]) [%]	viability at 10 µM (SJSA-1) [%]	viability at 2 µM (Jurkat [3]) [%]	viability at 2 µM (JeKo-1 [4]) [%]
C=C1C(=O)O[C@@H]2[C@H]3O[C@]3(C)CC/C=C(/COC(=O)c3cc(-c4ccc(Cl)cc4)on3)CC[C@@H]12	47.1	95.2	88.4	102	103	64.5	100	98.6	39.4	100	94	90.6
C=C1C(=O)O[C@@H]2[C@H]3O[C@]3(C)CC/C=C(/COC(C(=O)OCc3ccccc3)c3ccccc3)CC[C@@H]12 (stereo not given in full)	1	85.2	79.2	81.5	45.8	97.8	88.1	80.7	0.8	101	87.8	98.7
C=C1C(=O)O[C@@H]2[C@H]3O[C@]3(C)CC/C=C(/COCc3ccccc3)CC[C@@H]12	6	94.7	74.8	99.3	96.3	75.3	100	84.2	5	99.4	91	100
C=C1C(=O)O[C@@H]2[C@H]3O[C@]3(C)CC/C=C(/C)[C@@H](OC(=O)c3ccc4ccccc4c3)C[C@@H]12	86.1	83.4	88.8	95.8	100	96.8	100	98.7	71.9	100	83.4	97
C=C1C(=O)O[C@@H]2[C@H]3O[C@]3(C)CC/C=C(/COC(C(=O)OCC)c3ccc(C(F)(F)F)cc3)CC[C@@H]12 (stereo not given in full)	29.3	87.2	89.6	74.8	77.5	96.9	96.3	89.8	26.4	100	90.2	89.3
C=C1C(=O)O[C@@H]2[C@H]3O[C@]3(C)CC/C=C(/C)[C@@H](OC(C(=O)OCC)c3ccccc3)C[C@@H]12 (stereo not given in full)	0	78.9	77.5	60.7	46.2	100	90	72.5	-2.9	100	85.9	76.6
C=C1C(=O)O[C@@H]2[C@H]3O[C@]3(C)CC/C=C(/COC(=O)c3ccc4ccccc4c3)CC[C@@H]12	75.7	81.9	75	84.5	100	104	100	73.6	63.2	98.3	97.9	89.2
C=C1C(=O)O[C@@H]2[C@H]3O[C@]3(C)CC/C=C(/COc3coc(-c4ccc(Br)cc4)c3)CC[C@@H]12	0	97.1	59.2	95.2	26.4	90.9	87.1	103	-2	93.7	87.6	98.8
C=C1C(=O)O[C@@H]2[C@H]3O[C@]3(C)CC/C=C(/C)[C@@H](OC(C(=O)OCC)c3ccc(C(F)(F)F)cc3)C[C@@H]12 (stereo not given in full)	0	60.4	67.1	70.4	20	69.8	77.6	71.2	-1.4	100	80.6	76.3
C=C1C(=O)O[C@@H]2[C@H]3O[C@]3(C)CC/C=C(\C)[C@@H](OC(=O)c3ccc(C(F)(F)F)cc3)C[C@@H]12	93.2	47.6	68	90.4	40	67.4	69	88.1	23.3	58.2	78.9	93.6
C=C1C(=O)O[C@@H]2[C@H]3O[C@]3(C)CC/C=C(/C)[C@@H](OC(=O)c3cccs3)C[C@@H]12	15.4	93	87.5	102	29.4	98.2	97.6	94.7	12.9	98.3	94	98.1
C=C1C(=O)O[C@@H]2[C@H]3O[C@]3(C)CC/C=C(/COC(C(=O)OCC)c3ccccc3)CC[C@@H]12 (stereo not given in full)	18.3	85.8	85.1	59.1	76.7	98	98.8	81.2	16.5	100	87.8	88.6
C=C1C(=O)O[C@@H]2[C@H]3O[C@]3(C)CC/C=C(/COCc3ccc(C(F)(F)F)cc3)CC[C@@H]12	21.8	89.3	72.5	87.7	82.9	93.6	100	79.6	18.2	100	100	97.3
C=C1C(=O)O[C@@H]2[C@H]3O[C@]3(C)CC/C=C(/C)[C@@H](OC(C(=O)OCc3ccccc3)c3ccccc3)C[C@@H]12 (stereo not given in full)	0.6	91.9	79	69.8	63.7	84.1	101	66.3	-1.3	103	82	89.4
C=C1C(=O)O[C@@H]2[C@H]3O[C@]3(C)CC/C=C(/COC(=O)c3ccc(C(F)(F)F)cc3)CC[C@@H]12	0	69.3	63.9	94.1	27.3	67.8	75.5	85.4	-1.6	73.6	92.4	95.9
